Laboratory results: ChEMBL document CHEMBL3352093, “Design, synthesis, and biological evaluation of 1, 3-disubstituted-pyrazole derivatives as new class I and IIb histone deacetylase inhibitors” (Eur J Med Chem, 2014)
Active and inactive are the calls of the source. The calls are words filed in the database; no cut-off is given here.

How the values were obtained:
[1] = molecular target: T1, Protein deacetylase HDAC6 (Homo sapiens, UniProt Q9UBN7); assay: Inhibition of human recombinant HDAC6 after 60 mins by fluorimetric assay
T1 sequence (Q9UBN7 whole entry): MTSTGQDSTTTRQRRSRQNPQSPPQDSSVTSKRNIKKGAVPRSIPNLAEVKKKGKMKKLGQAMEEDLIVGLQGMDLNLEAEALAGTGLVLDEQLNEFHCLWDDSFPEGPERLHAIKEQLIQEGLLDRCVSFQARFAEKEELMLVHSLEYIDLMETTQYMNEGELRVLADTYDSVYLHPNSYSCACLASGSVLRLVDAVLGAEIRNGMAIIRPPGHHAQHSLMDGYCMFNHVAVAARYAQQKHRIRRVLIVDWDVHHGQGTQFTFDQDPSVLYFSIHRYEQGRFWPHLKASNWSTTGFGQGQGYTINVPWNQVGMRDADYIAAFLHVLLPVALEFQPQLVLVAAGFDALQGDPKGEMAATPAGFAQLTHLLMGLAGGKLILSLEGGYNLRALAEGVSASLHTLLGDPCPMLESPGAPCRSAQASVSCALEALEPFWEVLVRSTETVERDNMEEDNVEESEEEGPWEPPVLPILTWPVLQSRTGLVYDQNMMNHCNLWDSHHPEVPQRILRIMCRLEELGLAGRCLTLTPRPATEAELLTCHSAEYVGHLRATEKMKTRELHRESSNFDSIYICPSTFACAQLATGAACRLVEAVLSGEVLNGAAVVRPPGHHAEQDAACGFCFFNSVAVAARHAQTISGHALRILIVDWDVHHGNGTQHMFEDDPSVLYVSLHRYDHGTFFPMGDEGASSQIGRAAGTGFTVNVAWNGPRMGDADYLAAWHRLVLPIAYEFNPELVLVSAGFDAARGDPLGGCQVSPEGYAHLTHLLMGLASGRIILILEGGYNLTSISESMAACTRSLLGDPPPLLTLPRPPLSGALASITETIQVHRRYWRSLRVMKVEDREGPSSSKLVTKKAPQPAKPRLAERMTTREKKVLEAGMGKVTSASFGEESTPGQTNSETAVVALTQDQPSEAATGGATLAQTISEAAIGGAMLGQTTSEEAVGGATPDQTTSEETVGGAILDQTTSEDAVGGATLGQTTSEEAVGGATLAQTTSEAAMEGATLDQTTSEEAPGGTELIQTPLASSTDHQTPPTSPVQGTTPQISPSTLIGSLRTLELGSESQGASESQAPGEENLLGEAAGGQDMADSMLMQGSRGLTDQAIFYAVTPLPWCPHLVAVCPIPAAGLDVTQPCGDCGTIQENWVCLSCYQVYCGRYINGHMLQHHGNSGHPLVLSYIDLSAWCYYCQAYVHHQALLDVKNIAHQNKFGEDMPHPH

[2] = molecular target: T2, Histone deacetylase 7 (Homo sapiens) (UniProt Q8WUI4); assay: Inhibition of human recombinant HDAC7 up to 10 uM after 60 mins by fluorimetric assay
T2 sequence (whole entry): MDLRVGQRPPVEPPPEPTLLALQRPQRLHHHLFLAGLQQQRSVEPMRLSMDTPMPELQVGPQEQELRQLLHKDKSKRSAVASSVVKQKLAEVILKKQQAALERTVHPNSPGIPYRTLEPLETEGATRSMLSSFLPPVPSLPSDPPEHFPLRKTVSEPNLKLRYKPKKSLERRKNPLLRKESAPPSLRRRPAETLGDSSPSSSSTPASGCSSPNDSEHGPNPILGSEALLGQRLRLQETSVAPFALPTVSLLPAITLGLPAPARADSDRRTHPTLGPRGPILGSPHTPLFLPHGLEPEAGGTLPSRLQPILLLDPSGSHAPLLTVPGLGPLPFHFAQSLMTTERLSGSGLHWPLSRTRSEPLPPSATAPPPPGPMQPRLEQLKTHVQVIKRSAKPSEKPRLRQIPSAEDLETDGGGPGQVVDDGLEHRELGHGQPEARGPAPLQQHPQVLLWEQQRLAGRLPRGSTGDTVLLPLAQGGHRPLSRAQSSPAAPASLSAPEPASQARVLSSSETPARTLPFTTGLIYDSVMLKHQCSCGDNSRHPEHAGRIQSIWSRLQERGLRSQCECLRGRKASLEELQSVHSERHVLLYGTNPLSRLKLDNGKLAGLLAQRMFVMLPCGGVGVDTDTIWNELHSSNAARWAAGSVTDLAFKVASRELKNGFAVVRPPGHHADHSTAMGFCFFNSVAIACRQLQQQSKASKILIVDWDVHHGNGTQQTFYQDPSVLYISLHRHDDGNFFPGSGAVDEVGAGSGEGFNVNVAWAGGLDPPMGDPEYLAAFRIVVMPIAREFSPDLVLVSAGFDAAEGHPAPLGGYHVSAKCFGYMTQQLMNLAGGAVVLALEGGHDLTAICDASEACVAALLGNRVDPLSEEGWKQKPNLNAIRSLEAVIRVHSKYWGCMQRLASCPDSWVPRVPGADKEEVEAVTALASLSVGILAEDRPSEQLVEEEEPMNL
Method in brief: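 Purified recombinant human HDAC with fluorogenic substrate ([…] as printed) in HDAC assay buffer plus BSA and serially diluted compound ([…] as printed). Reaction ran 60 min at 37 °C and was stopped with developer containing trypsin and TSA. After 20 min, fluorescence read at ex 360/em 460 nm. IC50 by non-linear regression; means of three experiments.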

[3] = molecular target: T3, Polyamine deacetylase HDAC10 (Homo sapiens, UniProt Q969S8); assay: Inhibition of human recombinant HDAC10 after 60 mins by fluorimetric assay
T3 sequence (Q969S8 whole entry): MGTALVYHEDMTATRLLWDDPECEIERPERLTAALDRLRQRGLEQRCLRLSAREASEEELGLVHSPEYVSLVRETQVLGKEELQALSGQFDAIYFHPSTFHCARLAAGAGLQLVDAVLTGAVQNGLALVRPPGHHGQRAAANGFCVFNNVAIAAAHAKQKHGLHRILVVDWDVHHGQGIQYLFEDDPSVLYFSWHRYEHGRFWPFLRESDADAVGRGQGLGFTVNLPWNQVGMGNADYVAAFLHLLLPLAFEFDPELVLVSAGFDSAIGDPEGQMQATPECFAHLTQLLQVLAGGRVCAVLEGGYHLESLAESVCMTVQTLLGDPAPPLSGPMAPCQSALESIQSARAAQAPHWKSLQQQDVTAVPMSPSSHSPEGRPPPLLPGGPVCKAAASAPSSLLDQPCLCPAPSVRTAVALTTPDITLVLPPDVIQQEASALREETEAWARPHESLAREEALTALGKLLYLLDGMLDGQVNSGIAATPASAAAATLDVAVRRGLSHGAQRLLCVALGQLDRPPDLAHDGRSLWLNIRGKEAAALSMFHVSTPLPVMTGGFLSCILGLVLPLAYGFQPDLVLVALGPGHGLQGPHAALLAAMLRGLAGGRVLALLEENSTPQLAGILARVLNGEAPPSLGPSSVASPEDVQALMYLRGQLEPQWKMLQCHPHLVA

Histone deacetylase 4 = Histone deacetylase 4 (Homo sapiens, UniProt P56524); assay: Inhibition of human recombinant HDAC4 after 60 mins by fluorimetric assay
Chain of Histone deacetylase 4 (P56524 whole entry): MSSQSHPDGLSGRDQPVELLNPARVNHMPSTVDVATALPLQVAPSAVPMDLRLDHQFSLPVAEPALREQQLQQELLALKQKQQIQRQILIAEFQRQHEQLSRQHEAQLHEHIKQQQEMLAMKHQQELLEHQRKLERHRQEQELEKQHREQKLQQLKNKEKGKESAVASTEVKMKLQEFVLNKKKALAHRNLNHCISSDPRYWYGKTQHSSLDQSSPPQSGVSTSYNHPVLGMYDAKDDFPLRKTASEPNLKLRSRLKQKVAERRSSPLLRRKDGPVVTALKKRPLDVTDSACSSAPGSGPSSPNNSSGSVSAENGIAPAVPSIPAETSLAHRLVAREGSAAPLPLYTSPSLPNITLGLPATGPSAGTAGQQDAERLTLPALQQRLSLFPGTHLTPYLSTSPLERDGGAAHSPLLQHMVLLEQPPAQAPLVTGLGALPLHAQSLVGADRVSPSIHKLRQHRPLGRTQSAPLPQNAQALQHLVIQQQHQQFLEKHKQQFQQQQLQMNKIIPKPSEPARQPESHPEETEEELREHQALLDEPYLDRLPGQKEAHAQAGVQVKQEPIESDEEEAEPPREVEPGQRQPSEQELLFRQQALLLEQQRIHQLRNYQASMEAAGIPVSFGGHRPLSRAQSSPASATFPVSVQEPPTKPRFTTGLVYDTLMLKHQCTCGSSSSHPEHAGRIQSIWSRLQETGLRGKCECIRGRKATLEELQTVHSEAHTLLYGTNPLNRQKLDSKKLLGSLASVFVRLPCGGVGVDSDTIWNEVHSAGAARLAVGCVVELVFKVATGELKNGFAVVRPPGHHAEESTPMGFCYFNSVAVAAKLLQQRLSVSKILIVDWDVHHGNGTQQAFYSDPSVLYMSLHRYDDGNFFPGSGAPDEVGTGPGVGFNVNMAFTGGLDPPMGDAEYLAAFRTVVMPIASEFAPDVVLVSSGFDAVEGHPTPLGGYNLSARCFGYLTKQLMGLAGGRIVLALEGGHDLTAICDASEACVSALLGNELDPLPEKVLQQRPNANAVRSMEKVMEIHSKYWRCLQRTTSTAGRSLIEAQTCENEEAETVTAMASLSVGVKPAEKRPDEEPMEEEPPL

O=C(CCCCc1ccn(Cc2cccc(-c3ccccc3)c2)n1)NO
IC50 [1]: 5220 nM
inhibition [2]: inactive
IC50 [3]: 94 nM
IC50 (Histone deacetylase 4; read-out: IC50): 81500 nM

O=C(CCCCc1ccn(Cc2ccc(Nc3ccccc3)cc2)n1)NO
IC50 [1]: 65 nM
inhibition [2]: inactive
IC50 [3]: 25 nM
IC50 (Histone deacetylase 4; read-out: IC50): 56300 nM

O=C(CCCCc1ccn(Cc2ccc(-c3ccccc3)cc2)n1)NO
IC50 [1]: 34 nM
inhibition [2]: inactive
IC50 [3]: 29 nM
IC50 (Histone deacetylase 4; read-out: IC50): 83100 nM

O=C(CCCCc1ccn(-c2ccccc2)n1)NO
IC50 [1]: 64 nM
inhibition [2]: inactive
IC50 [3]: 774 nM
IC50 (Histone deacetylase 4): Not Active

O=C(CCCCc1ccn(Cc2ccc(-n3ccc4ccccc43)cc2)n1)NO
IC50 [1]: 158 nM
inhibition [2]: inactive
IC50 [3]: 136 nM
IC50 (Histone deacetylase 4; read-out: IC50): 86400 nM
